Assay results taken from ChEMBL document CHEMBL3108707, “Design, synthesis and structure-activity relationships of some novel, highly potent anti-invasive (E)- and (Z)-stilbenes” (2013).
Active and inactive are the calls of the source. No cut-off for these calls is given here.

Legend:
MCF7/6 [1] = experiment: Antiinvasive activity against human MCF7/6 cells assessed as decrease in occupying outer fibroblast-like and myoblast cell layers at 1 umol/L after 8 days by hematoxylin and eosin staining assay; type: functional, cell-based
In short: (§1)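 Precultured heart fragments from 9-day-old chick embryos (0.4 mm diameter) were paired with MCF-7/6 aggregates (0.2 mm). Pairs sat overnight at 37 °C on semi-solid agar, then spun 8 days in suspension (37 °C, 120 rpm, 10% CO₂) with compound added in DMSO. Runs were usually in duplicate; 10 µmol/L often single. 7 µm sections were scored histologically for invasion grade 0–IV, with alternate sections stained with 5D10 antibody.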

MCF7/6 [2] = experiment: Antiinvasive activity against human MCF7/6 cells assessed as precultured chick heart tissue fragment attachment without occupying heart tissue and outermost fibroblastic cell layers at 1 umol/L after 8 days by hematoxylin and eosin staining assay; type: functional, cell-based; in short: as §1
MCF7/6 [3] = experiment: Antiinvasive activity against human MCF7/6 cells assessed as decrease in occupying outer fibroblast-like and myoblast cell layers at 0.1 umol/L after 8 days by hematoxylin and eosin staining assay; type: functional, cell-based; in short: as §1
[4] = Antiinvasive activity against human MCF7/6 cells assessed as minimum log concentration required to show activity after 8 days by hematoxylin and eosin staining-based chick heart invasion assay; type: functional; parameters: unit: log(µmol/L)
In short: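 Confronting cultures were set up as chick heart fragments (9-day embryos) plus MCF-7/6 aggregates, 8 days at 37 °C. Compound was dosed in DMSO at 10, 1, 0.1 and 0.01 µmol/L, in duplicate, and grades were scored histologically. c_min is the lowest concentration where both repeats gave grade I or II; inconclusive cases were repeated. A single active repeat counted if all repeats at 10-fold higher were active. The value is reported as log c_min.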

MCF7/6 [5] = experiment: Antiinvasive activity against human MCF7/6 cells assessed as occupying less than half of original amount of chick precultured heart tissue fragment at 10 umol/L after 8 days by hematoxylin and eosin staining assay; type: functional, cell-based; in short: as §1
MCF7/6 [6] = experiment: Antiinvasive activity against human MCF7/6 cells assessed as decrease in occupying outer fibroblast-like and myoblast cell layers at 10 umol/L after 8 days by hematoxylin and eosin staining assay; type: functional, cell-based; in short: as §1
MCF7/6 [7] = experiment: Antiinvasive activity against human MCF7/6 cells assessed as occupying less than half of original amount of heart tissue at 0.1 umol/L after 8 days by hematoxylin and eosin staining assay; type: functional, cell-based; in short: as §1
MCF7/6 [8] = experiment: Antiinvasive activity against human MCF7/6 cells assessed as occupying more than half of original amount of chick precultured heart tissue fragment at 10 umol/L after 8 days by hematoxylin and eosin staining assay; type: functional, cell-based; in short: as §1
MCF7/6 [9] = experiment: Antiinvasive activity against human MCF7/6 cells assessed as chick precultured heart tissue fragment attachment without occupying heart tissue and outermost fibroblastic cell layer at 0.1 umol/L after 8 days by hematoxylin and eosin staining assay; type: functional, cell-based; in short: as §1
MCF7/6 [10] = experiment: Antiinvasive activity against human MCF7/6 cells assessed as decrease in occupying outer fibroblast-like and myoblast cell layers at 0.01 umol/L after 8 days by hematoxylin and eosin staining assay; type: functional, cell-based; in short: as §1
MCF7/6 [11] = experiment: Antiinvasive activity against human MCF7/6 cells assessed as precultured chick heart tissue fragment attachment without occupying heart tissue and outermost fibroblastic cell layer at 10 umol/L after 8 days by hematoxylin and eosin staining assay; type: functional, cell-based; in short: as §1
MCF7/6 [12] = experiment: Antiinvasive activity against human MCF7/6 cells assessed as occupying less than half of original amount of heart tissue at 1 umol/L after 8 days by hematoxylin and eosin staining assay; type: functional, cell-based; in short: as §1

| SMILES | Activity (MCF7/6 [1]) | Activity (MCF7/6 [3]) | logMEC [4] | Activity (MCF7/6 [6]) | Activity (MCF7/6 [7]) | Activity (MCF7/6 [10]) | also measured |
| --- | --- | --- | --- | --- | --- | --- | --- |
| C(=C\c1ccccc1)/c1ccccc1 | Active | Active | -1 |  |  |  | Activity (MCF7/6 [2]): Active; Activity (MCF7/6 [5]): inactive |
| COc1cc(/C=C/c2ccc(F)cc2)cc(OC)c1OC |  |  | 0 | Active | inactive |  |  |
| COc1ccc(/C=C/c2ccccc2)cc1 |  | Active | -1 |  |  |  | Activity (MCF7/6 [8]): inactive; Activity (MCF7/6 [9]): Active |
| COc1cc(/C=C\c2ccccc2)cc(OC)c1OC | Active | Active | -2 | Active |  | Active | Activity (MCF7/6 [2]): Active |
| COc1cc(/C=C/c2ccccc2)cc(OC)c1OC |  |  | -1 | Active |  |  |  |
| COc1cc(/C=C\c2ccc(F)cc2)cc(OC)c1OC |  |  | 1 |  | inactive |  | Activity (MCF7/6 [11]): Active; Activity (MCF7/6 [12]): inactive |
| Fc1ccc(/C=C\c2ccccc2)cc1 |  |  | -2 |  |  | Active |  |
| Fc1ccc(/C=C/c2ccc(F)cc2)cc1 |  | Active | -2 | Active |  | Active |  |
| Fc1ccc(/C=C/c2ccccc2)cc1 | Active |  |  |  | inactive |  |  |
| COc1ccc(/C=C/c2ccc(F)cc2)cc1 |  | Active | -2 | Active |  | Active |  |
